Measured values reported in ChEMBL document CHEMBL4828746, “Design, synthesis and evaluation of heteroaryldihydropyrimidine analogues bearing spiro ring as hepatitis B virus capsid protein inhibitors” (Eur J Med Chem, 2021).

Legend:
[1] = target: Core antigen (Hepatitis B virus) (UniProt Q03732); assay: Inhibition of capsid protein in HBV infected in human HepDES19 cells assessed as inhibition of viral replication by measuring minus polarity DNA level at 3 uM incubated for 3 days by strand preferential qPCR analysis relative to control; set-up: scale not given: the % may be the effect or the level left; conditions: time 3.0 day
[2] = target: Core antigen (Hepatitis B virus) (UniProt Q03732); assay: Inhibition of capsid protein in HBV infected in human HepDES19 cells assessed as inhibition of viral replication by measuring plus polarity DNA level at 20 uM incubated for 3 days by strand preferential qPCR analysis relative to control; assay type: cell-based; set-up: scale not given: the % may be the effect or the level left; conditions: time 3.0 day
How it was run: (§1)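 HepDES19 cells (HepG2 line carrying a tetracycline-repressible HBV genotype D genome) seeded at 4 x 10^4/well without tetracycline. Lysates treated with micrococcal nuclease, then protease. Plus- or minus-strand DNA quantified by strand-preferential qPCR as % of DMSO control. Each compound screened at two concentrations only: 20 and 5 μM, or 10 and 3 μM.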

[3] = target: Core antigen (Hepatitis B virus) (UniProt Q03732); assay: Inhibition of capsid protein in HBV infected in human HepDES19 cells assessed as inhibition of viral replication by measuring minus polarity DNA level at 20 uM incubated for 3 days by strand preferential qPCR analysis relative to control; assay type: cell-based; set-up: scale not given: the % may be the effect or the level left; conditions: time 3.0 day
How it was run: as §1, with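 “tetracycline. Compound added 48 h after induction in 1% DMSO, then 3 days at 37°C, 5% CO2.” for “tetracycline.”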

[4] = target: Core antigen (Hepatitis B virus) (UniProt Q03732); assay: Inhibition of capsid protein in HBV infected in human HepDES19 cells assessed as inhibition of viral replication by measuring plus polarity DNA level at 3 uM incubated for 3 days by strand preferential qPCR analysis relative to control; set-up: scale not given: the % may be the effect or the level left; conditions: time 3.0 day
[5] = target: Core antigen (Hepatitis B virus) (UniProt Q03732); assay: Inhibition of capsid protein in HBV infected in human HepDES19 cells assessed as inhibition of viral replication by measuring minus polarity DNA level at 5 uM incubated for 3 days by strand preferential qPCR analysis relative to control; assay type: cell-based; set-up: scale not given: the % may be the effect or the level left; conditions: time 3.0 day
How it was run: as §1

Hepatitis B virus [6] = assay: Antiviral activity against HBV infected in human HepG2.2.15 cells assessed as inhibition of viral replication in presence of 50% human serum albumin; assay type: functional
Hepatitis B virus [7] = assay: Antiviral activity against HBV infected in human HepG2.2.15 cells assessed as inhibition of viral replication incubated for 8 days by southern blotting analysis; assay type: functional, organism-based; conditions: HepG2.2.15, 192 h
[8] = target: Core antigen (Hepatitis B virus) (UniProt Q03732); assay: Inhibition of capsid protein in HBV infected in human HepDES19 cells assessed as inhibition of viral replication by measuring minus polarity DNA level at 3 uM incubated for 3 days by strand preferential qPCR analysis relative to control; assay type: cell-based; set-up: scale not given: the % may be the effect or the level left; conditions: time 3.0 day
How it was run: as §1, with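 “tetracycline. Compound added 48 h after induction in 1% DMSO, then 3 days at 37°C, 5% CO2.” for “tetracycline.”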

[9] = target: Core antigen (Hepatitis B virus) (UniProt Q03732); assay: Inhibition of capsid protein in HBV infected in human HepDES19 cells assessed as inhibition of viral replication by measuring plus polarity DNA level at 10 uM incubated for 3 days by strand preferential qPCR analysis relative to control; assay type: cell-based; set-up: scale not given: the % may be the effect or the level left; conditions: time 3.0 day
How it was run: as §1, with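 “tetracycline. Compound added 48 h after induction in 1% DMSO, then 3 days at 37°C, 5% CO2.” for “tetracycline.”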

[10] = target: Core antigen (Hepatitis B virus) (UniProt Q03732); assay: Inhibition of capsid protein in HBV infected in human HepDES19 cells assessed as inhibition of viral replication by measuring minus polarity DNA level at 10 uM incubated for 3 days by strand preferential qPCR analysis relative to control; assay type: cell-based; set-up: scale not given: the % may be the effect or the level left; conditions: time 3.0 day
How it was run: as §1, with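 “tetracycline. Compound added 48 h after induction in 1% DMSO, then 3 days at 37°C, 5% CO2.” for “tetracycline.”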

[11] = target: Core antigen (Hepatitis B virus) (UniProt Q03732); assay: Inhibition of capsid protein in HBV infected in human HepDES19 cells assessed as inhibition of viral replication by measuring plus polarity DNA level at 3 uM incubated for 3 days by strand preferential qPCR analysis relative to control; assay type: cell-based; set-up: scale not given: the % may be the effect or the level left; conditions: time 3.0 day
How it was run: as §1, with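 “tetracycline. Compound added 48 h after induction in 1% DMSO, then 3 days at 37°C, 5% CO2.” for “tetracycline.”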

Chain of Core antigen (Hepatitis B virus) (Q03732 as listed by the source): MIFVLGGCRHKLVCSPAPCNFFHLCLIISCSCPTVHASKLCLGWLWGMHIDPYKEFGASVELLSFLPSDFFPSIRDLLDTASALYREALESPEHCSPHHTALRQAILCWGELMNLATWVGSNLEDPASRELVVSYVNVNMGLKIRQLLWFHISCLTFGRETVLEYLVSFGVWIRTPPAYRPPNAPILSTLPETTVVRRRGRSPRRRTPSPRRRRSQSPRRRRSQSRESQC

## CCOC(=O)C1=C(CN2CCC3(CCNC3)CC2)NC(c2nccs2)=NC1c1ccc(F)cc1Br (stereo unspecified)
[1]
  Activity: 72.5%
[2]
  Activity: 105%
[3]
  Activity: 99.6%

## CCOC(=O)C1=C(CN2CC3(CCN(C(=O)OC(C)(C)C)C3)CC2=O)NC(c2nccs2)=NC1c1ccc(F)cc1Br (stereo unspecified)
[4]
  Activity: 2.7%
[2]
  Activity: 1.8%
[5]
  Activity: 2.9%
[3]
  Activity: 1.3%

## CCOC(=O)C1=C(CN2CCC3(CCNCC3)C2)NC(c2nccs2)=NC1c1ccc(F)cc1Br (stereo unspecified)
[1]
  Activity: 69.9%
[2]
  Activity: 88.4%
[3]
  Activity: 86.4%

## CCOC(=O)C1=C(CN2CCC3(CC(=O)N(Cc4ccccc4)C3=O)C2)NC(c2nccs2)=NC1c1ccc(F)cc1Br (stereo unspecified)
[4]
  Activity: 3%
[2]
  Activity: 2%
[5]
  Activity: 2.8%
[3]
  Activity: 2.2%

## CCOC(=O)C1=C(CN2CCC3(CCNCC3)CC2)NC(c2nccs2)=NC1c1ccc(F)cc1Br (stereo unspecified)
[1]
  Activity: 67.1%
[2]
  Activity: 106%
[3]
  Activity: 97.7%

## CCOC(=O)C1=C(CN2CC3(CCNC3)CC2=O)NC(c2nccs2)=NC1c1ccc(F)cc1Br (stereo unspecified)
[2]
  Activity: 120%
[3]
  Activity: 68.9%

## CCOC(=O)C1=C(CN2CCC3(CC2)CC(=O)NC3=O)NC(c2nccs2)=NC1c1ccc(F)cc1Br (stereo unspecified)
[4]
  Activity: 18.9%
[2]
  Activity: 22.4%
[5]
  Activity: 21.1%
[3]
  Activity: 34.8%

## CCOC(=O)C1=C(CN2CC3(CC2=O)CN(C(=O)OC(C)(C)C)C3)NC(c2nccs2)=NC1c1ccc(F)cc1Br (stereo unspecified)
[4]
  Activity: 2.4%
[2]
  Activity: 3.5%
[5]
  Activity: 2.5%
[3]
  Activity: 1.8%

## CCOC(=O)C1=C(CN2CCOCC2)NC(c2nccs2)=N[C@H]1c1ccc(F)cc1Br
Hepatitis B virus [6]
  EC90: 0.0557 µg/mL
Hepatitis B virus [7]
  EC50: 12 nM
[3]
  Activity: 22.6%

## CCOC(=O)C1=C(CN2CCC3(CNC(=O)C3)C2)NC(c2nccs2)=NC1c1ccc(F)cc1Br (stereo unspecified)
[4]
  Activity: 2.8%
[2]
  Activity: 3%
[5]
  Activity: 2.3%
[3]
  Activity: 2.5%

## CCOC(=O)C1=C(CN2CCC3(CCN(C(=O)OC(C)(C)C)C3)C2=O)NC(c2nccs2)=NC1c1ccc(F)cc1Br (stereo unspecified)
[4]
  Activity: 3.3%
[2]
  Activity: 0.8%
[5]
  Activity: 2.9%
[3]
  Activity: 0.8%

## CCOC(=O)C1=C(CN2CCC3(C2)CN(C(=O)OC(C)(C)C)C3)NC(c2nccs2)=NC1c1ccc(F)cc1Br (stereo unspecified)
[1]
  Activity: 85.3%
[2]
  Activity: 54.7%
[3]
  Activity: 56.5%

## Nc1ccn([C@@H]2CS[C@H](CO)O2)c(=O)n1 [LAMIVUDINE]
[1]
  Activity: 79.1%
Hepatitis B virus [7]
  EC50: 325 nM
[4]
  Activity: 23.9%
[2]
  Activity: 4%
[3]
  Activity: 11.8%

## CCOC(=O)C1=C(CN2CCC3(CC2)CNC3)NC(c2nccs2)=NC1c1ccc(F)cc1Br (stereo unspecified)
[1]
  Activity: 70.8%
[2]
  Activity: 113%
[3]
  Activity: 93.4%

## CCOC(=O)C1=C(CN2CCC3(CCNC3=O)CC2)NC(c2nccs2)=NC1c1ccc(F)cc1Br (stereo unspecified)
[2]
  Activity: 18.3%
[5]
  Activity: 44.1%
[3]
  Activity: 37.8%

## CCOC(=O)C1=C(CN2CCC3(CNC3)C2)NC(c2nccs2)=NC1c1ccc(F)cc1Br (stereo unspecified)
[1]
  Activity: 84.5%
[2]
  Activity: 82.2%
[3]
  Activity: 88.8%

## CCOC(=O)C1=C(CN2CCC3(CC2)CNC3=O)NC(c2nccs2)=NC1c1ccc(F)cc1Br (stereo unspecified)
[4]
  Activity: 2.7%
[2]
  Activity: 2.4%
[5]
  Activity: 3.4%
[3]
  Activity: 2.5%

## CCOC(=O)C1=C(CN2CC3(CNC3)CC2=O)NC(c2nccs2)=NC1c1ccc(F)cc1Br (stereo unspecified)
[2]
  Activity: 108%
[3]
  Activity: 85.3%

## CCOC(=O)C1=C(CN2CCC3(CC2)CNC(=O)C3)NC(c2nccs2)=NC1c1ccc(F)cc1Br (stereo unspecified)
[4]
  Activity: 3.4%
[2]
  Activity: 2.4%
[5]
  Activity: 4%
[3]
  Activity: 2.7%

## CCOC(=O)C1=C(CN2CCC3(CC2)CC(NC(=O)OC(C)(C)C)C3)NC(c2nccs2)=NC1c1ccc(F)cc1Br (stereo unspecified)
[1]
  Activity: 97.2%
[2]
  Activity: 111%
[3]
  Activity: 117%

## CCOC(=O)C1=C(CN2CC3(C2)CN(C(=O)OC(C)(C)C)C3)NC(c2nccs2)=NC1c1ccc(F)cc1Br (stereo unspecified)
[1]
  Activity: 85.7%
[2]
  Activity: 105%
[3]
  Activity: 96.5%

## CCOC(=O)C1=C(CN2CCC3(CCN(C(=O)OC(C)(C)C)CC3)C2)NC(c2nccs2)=NC1c1ccc(F)cc1Br (stereo unspecified)
[1]
  Activity: 80.1%
[2]
  Activity: 102%
[3]
  Activity: 87%

## CCOC(=O)C1=C(CN2CC3(CNC3)C2)NC(c2nccs2)=NC1c1ccc(F)cc1Br (stereo unspecified)
[1]
  Activity: 85.9%
[2]
  Activity: 87.4%
[3]
  Activity: 94.8%

## CCOC(=O)C1=C(CN2CCC3(CC2)OCCO3)NC(c2nccs2)=NC1c1ccc(F)cc1Br (stereo unspecified)
[4]
  Activity: 3.8%
[2]
  Activity: 3.4%
[5]
  Activity: 3.1%
[3]
  Activity: 3.4%

## CCOC(=O)C1=C(CN2CCC3(CC2)CCN(C(=O)OC(C)(C)C)C3)NC(c2nccs2)=NC1c1ccc(F)cc1Br (stereo unspecified)
[8]
  Activity: 85%
[9]
  Activity: 92.5%
[10]
  Activity: 76.1%
[11]
  Activity: 85.3%

## CCOC(=O)C1=C(CN2CCC3(CC2)CCN(C(=O)OC(C)(C)C)CC3)NC(c2nccs2)=NC1c1ccc(F)cc1Br (stereo unspecified)
[8]
  Activity: 74.5%
[9]
  Activity: 91.1%
[10]
  Activity: 110%
[11]
  Activity: 93%

## CCOC(=O)C1=C(CN2CCC3(CCNC3)C2=O)NC(c2nccs2)=NC1c1ccc(F)cc1Br (stereo unspecified)
[2]
  Activity: 109%
[3]
  Activity: 81.4%

## CCOC(=O)C1=C(CN2CCC3(CC2)CC(N)C3)NC(c2nccs2)=NC1c1ccc(F)cc1Br (stereo unspecified)
[1]
  Activity: 69.9%
[2]
  Activity: 114%
[3]
  Activity: 105%

## CCOC(=O)C1=C(CN2CCC3(CC2)CN(C(=O)OC(C)(C)C)C3)NC(c2nccs2)=NC1c1ccc(F)cc1Br (stereo unspecified)
[8]
  Activity: 83.7%
[9]
  Activity: 60.9%
[10]
  Activity: 60.2%
[11]
  Activity: 87.7%

## CCOC(=O)C1=C(CN2CCC3(CCN(C(=O)OC(C)(C)C)C3)C2)NC(c2nccs2)=NC1c1ccc(F)cc1Br (stereo unspecified)
[1]
  Activity: 67.1%
[2]
  Activity: 16.8%
[3]
  Activity: 28.8%
